# HSP90 refold inh: blocks HSP90-mediated luciferase refolding in reticulocyte lysate; Rabbit reticulocyte lysate, luciferase refolding luminescence, 3 h; inhibition, % at 5.6 µM; actives 0.91% (n = 290,000); AID 1789;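 active = inhibition above the screen-wide mean plus 3 SD, computed separately per campaign, cut at about 16% in these data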;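 also: 0% = DMSO wells and 100% = 60 µM geldanamycin wells; inhibitors lower the luminescence because luciferase stays unfolded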
# HCV NS3 hel inh: inhibitors of Hepatitis C virus NS3 helicase | NS3 helicase DNA unwinding, Cy5 molecular beacon fluorescence | inhibition, % at 10.9 µM | actives 0.56% (n = 290,000) | AID 1800;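 active = inhibition above the mean of all tested compounds plus 3 SD, set per campaign, cut at about 35% in these data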;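 also: 0% = DMSO wells and 100% = thioflavine S control wells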
#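 System: Hepatitis C virus NS3 helicase domain fragment enzyme | Reagent: Annealed dual-labelled DNA beacon duplex, ATP-started | Compound dosing: 10.9 µM single point, 0.8% DMSO | Incubation: 1 h reaction at 25 °C, ATP-initiated | Technique: Cy5 fluorescence | Evaluation: Percent inhibition from t60/t0 fluorescence ratio | Benchmarks: Low DMSO, high thioflavine S at 110 µM | Replication: Singlicate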
# HSF1 activator: increases HSF-1 driven luciferase reporter signal; NIH3T3-HGL HSF-1 luciferase reporter, MG132, 8 h; 100% = twice DMSO control signal; activation, % at 9 µM; actives 1.7% (n = 300,000);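 active = mean replicate activation of at least 50% with a set share of replicates each reaching 50%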;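 also: 0% = median of the neutral control wells and 100% = twice that signal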
# Lipid droplet: hepatic lipid droplet formation modulation; AML12 mouse hepatocytes, oleate lipid droplets, BODIPY imaging; inhibition, % at 6.5 µM; actives 0.4% (n = 240,000);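 active = lipid droplet intensity inhibited by at least 50%, with more than 500 cells counted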
#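 Test system: AML12 mouse liver cells; schedule: overnight exposure; technique: high-content imaging of BODIPY-stained droplets and DAPI nuclei; read-out: % inhibition of corrected integrated BODIPY droplet signal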
# HSF1 inh: HSF1 inhibition; actives 0.77% (n = 300,000); activity change, negative = inhibition, % at 7.5 µM (by protocol); NIH3T3-HGL HSE-luciferase, MG132-induced, luminescence 8 h; active compounds read low; AID 2098;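 active = more than half of replicate wells show activity change below -50%, luminescence cut by over half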;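 also: luciferase reports HSF-1 transcriptional activity via heat shock element; 0% = median of DMSO wells and -100% = zero luminescence signal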
# Active calls of the source: *; · = no result given. Shown are actives, neighbours in structure and some others; about 3.8% of the full set was active somewhere.
SMILES,HSP90 refold inh,HCV NS3 hel inh,HSF1 activator,Lipid droplet,HSF1 inh
Cc1cc(C(=O)NCCc2ccccc2)c2cc(F)ccc2n1,-1,-13,18,5,15
O=C(NCc1ccccc1Cl)c1ccc(NC2=NC3CS(=O)(=O)CC3S2)cc1 (stereo not drawn),-5,13,1,-20,-6
CSc1nsc(SCC(=O)Nc2ccc(C(N)=O)cc2)n1,1,6,39,8,12
Cc1ccc(S(=O)(=O)n2ccc3c(OCCOCCNCc4ccc(F)cc4)cccc32)cc1,4,-62,12,1,18
Cc1cccc(N2C(=O)CC(c3ccc(F)cc3)C3=C2COC3=O)c1 (stereo not drawn),0,3,2,-36,-2
Cc1ccc(N2C(=O)[C@@H]3C(C(=O)C(c4ccccc4)c4ccccc4)=NN[C@@H]3C2=O)cc1,3,21,53*,1,17
N/C(=N\OC(=O)COc1ccc(Br)cc1Cl)c1cccnc1,4,-2,60*,15,31
COc1ccc(C(=O)N2CCN(C(=O)CC(C)C)CC2)cc1OC,-1,-5,10,·,5
COc1ccc(Nc2ncnc3c2oc2ccccc23)cc1,-2,11,56*,·,25
Cc1ccc(-c2cc(C(=O)NCCc3ccc(S(N)(=O)=O)cc3)c3ccccc3n2)cc1,3,13,21,-16,11
O=C1c2ccccc2-c2onc3c(Oc4ccccc4)cc(O)c1c23,6,23,·,56*,·
c1ccc2c(c1)CC/C2=N/Nc1nc2ccccc2[nH]1,-2,-9,51*,16,13
CCN1CCCC1CN(Cc1cc2ccc(C)cc2[nH]c1=O)C(=S)Nc1ccc(OC)cc1 (stereo not drawn),-3,5,0,-4,-3
COc1ccc(-c2cc(C(=O)O)c3ccccc3n2)c(OC)c1,-2,1,-14,2,-4
Nc1c(C(=O)Nc2ccccc2Cl)nnn1-c1ccc2c(c1)OCCO2,-2,-8,58*,-4,36
COc1ccc(-c2cc(C(=O)Nc3ccccc3O)c3ccccc3n2)cc1OC,-1,-1,71*,6,43
Cc1cc(C(=O)Cn2cnc3ccccc3c2=O)c(C)n1C1CC1,·,·,17,·,14
CCOC(=O)Cc1csc(NC(=O)c2sc3nc4ccc(CC)cc4cc3c2N)n1,0,25,-64,·,-54*
CCOc1ccc(C2N(c3ccc(F)cc3)C(=O)C3CCCN32)cc1OC (stereo not drawn),0,0,-65,·,-52*
CC(C)CCNC(=O)c1ccc2c(SCC(=O)O)c3c(nc2c1)CCC3,0,11,-89,-11,-86*
COc1ccc(/C=N/NC(=O)c2nn(-c3ccc(Cl)cc3)c(=O)c3c(N)scc23)cc1,5,19,36,7,6
C[C@@H]1C[C@H]2[C@@H]3C[C@H](F)C4=CC(=O)C=C[C@]4(C)[C@@]3(F)[C@@H](O)C[C@]2(C)[C@@]1(O)C(=O)COC(=O)C(C)(C)C,-2,1,-55,-9,-48
CSCC[C@H](N)C(=O)NC[C@H]1CC[C@H](C(=O)N[C@@H](Cc2ccccc2)C(=O)O)CC1,-8,-1,8,·,-2
Cn1nc(C(C)(C)C)cc1C(=O)Sc1cccc(Br)c1,3,0,27,18,18
CCOC(=O)c1c(NC(=O)CSc2ncnc3ccccc23)sc(C(C)=O)c1C,-2,9,78*,-17,35
SMILES,HSP90 refold inh,HCV NS3 hel inh,HSF1 activator,Lipid droplet,HSF1 inh
COc1cccc(C(=O)NC2CCNCC2)c1,0,-3,2,-1,2
CC(=O)N1c2ccc(S(=O)(=O)NCCC(=O)Nc3ccc(F)cc3C)cc2CC1C (stereo not drawn),1,13,-2,2,0
CC(=O)Oc1cccc(C(=O)Nc2ccc3c(c2)C(=O)N(CC2CCCO2)C3=O)c1 (stereo not drawn),-2,4,72*,-12,38
COc1ccc(S(=O)(=O)N2CCCCCC2)cc1C(=O)N(C)CCOc1ccccc1,·,·,7,·,9
C/C(=N\NC(=O)Cc1c(C)[nH][nH]c1=O)c1ccc2ccccc2c1,4,1,13,-23,-6
O=C(NCCc1ccccc1)c1ccc(CS(=O)Cc2ccc(Cl)cc2)o1 (stereo not drawn),1,5,16,-12,6
Cc1ccc(/C=N/N=C/c2ccc(C)s2)s1,1,6,78*,12,36
Cc1cc(/C=C2/C(=O)NN(c3ccccc3)C2=O)c(C)n1-c1ccc(O)cc1,-2,2,-69,-3,-69*
CCOC(=O)c1c(NC(=O)CSC(=S)N(C)C)sc(C)c1C,-1,3,85*,-3,48
CN1CCN(Cc2c(O)ccc3cc(Br)ccc23)CC1,-3,8,134*,-5,112
COC(=O)CCS(=O)(=O)c1nc(-c2ccccc2)cc(C(F)(F)F)n1,1,-1,-94,3,-94*
Nc1nc(Oc2ccc(F)cc2)c(Br)c(=O)[nH]1,5,4,-72,0,-64*
CC(=O)Nc1ccc(Oc2ccccc2)cc1,2,2,-5,1,-7
Cc1cc(S(=O)(=O)N2CCOCC2)ccc1OCC(=O)Nc1ccc(Br)cc1F,0,9,7,-2,-4
CN(C(=O)c1ccco1)c1nc(-c2ccccc2)cs1,-3,13,76*,·,32
CCCCC(=O)Nc1ccc(C(=O)Nc2ccc(S(=O)(=O)Nc3nccc(C)n3)cc2)cc1,-3,0,-72,-1,-64*
O=c1cc(C(O)C[N+](=O)[O-])occ1OCc1ccccc1 (stereo not drawn),·,·,-4,·,0
CCc1ccc(NC(=O)CSc2nc3n[nH]c(C)c3c(=N)n2-c2cccc(OC)c2)cc1,2,-27,69*,16,40
O=C(Nc1ccccc1Cc1ccccc1)c1oc2ccccc2c1COc1ccccc1,5,-12,-13,6,-23
FC(F)(F)c1cccc(NC(=S)NCc2ccccn2)c1,0,-1,57*,7,22
COc1nc(-c2ccccc2)ccc1-c1noc(-c2cccs2)n1,0,-7,49,·,19
Cc1c(C(=O)Nc2ccc3c(c2)CCC3)cccc1[N+](=O)[O-],-5,11,57*,6,19
COc1ccc(NC(=O)CCN2CCN(S(=O)(=O)c3ccc(OC)cc3)CC2)cc1,4,-18,-94,17,-91*
CCCOc1ccc(-c2c(C(=O)N/N=C/c3ccccc3OCC)nnn2-c2nonc2N)cc1,9,-23,-75,6,-69*
Cc1ccc(NC(=O)Cc2noc3ccccc23)cc1,-1,2,24,-5,9
